Test results: ChEMBL document CHEMBL3414540, “Synthesis, crystal structure and effect of indeno[1,2-b]indole derivatives on prostate cancer in vitro. Potential effect against MMP-9” (Eur J Med Chem, 2015)
≈ marks a conversion by molar mass, not a printed value.

Legend:
Assay type in all cases: functional, cell-based
[1] = (§1) Cytotoxicity against human PC3 cells after 72 hrs by XTT assay; settings: PC-3, 72 h
Summary of the method: (§2)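 Compounds in DMSO (5-100 µg/ml, final DMSO <0.2%) were added for 72 h. XTT was then added (4 h, 37°C) and formazan read at 492 nm. IC50 is the 50% viability drop versus vehicle. Three experiments, five wells each, mean ± SEM.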

LNCaP = test: Cytotoxicity against human LNCAP cells after 72 hrs by XTT assay; summary of the method: as §2
[2] = (§3) Cytotoxicity against rat MAT-LyLu cells after 72 hrs by XTT assay; settings: MAT-Ly-Lu; summary of the method: as §2
PC-3 = test: as §1; summary of the method: as §2
MAT-Ly-Lu = test: as §3; summary of the method: as §2

| SMILES | IC50 [1] [µg/mL] | IC50 (LNCaP) [µg/mL] | IC50 [2] [µg/mL] | inhibition (PC-3) | inhibition (LNCaP) | inhibition (MAT-Ly-Lu) |
| --- | --- | --- | --- | --- | --- | --- |
| COc1cc(N2C3=C(C(=O)CC(C)(C)C3)[C@]3(O)C(=O)c4ccccc4[C@]23O)cc(OC)c1OC (racemic) | > 100 | > 100 | > 100 | – | – | – |
| Cc1ccccc1N1C2=C(C(=O)CCC2)[C@]2(O)C(=O)c3ccccc3[C@]12O (racemic) | > 100 | > 100 | > 100 | – | – | – |
| Cc1ccc(N2C3=C(C(=O)CC(C)(C)C3)[C@]3(O)C(=O)c4ccccc4[C@]23O)cc1C (racemic) | > 100 | > 100 | > 100 | – | – | – |
| Cc1ccc(N2C3=C(C(=O)CCC3)[C@]3(O)C(=O)c4ccccc4[C@]23O)cc1 (racemic) | > 100 | > 100 | > 100 | – | – | – |
| Cc1ccc(C)c(N2C3=C(C(=O)CC(C)(C)C3)[C@]3(O)C(=O)c4ccccc4[C@]23O)c1 (racemic) | > 100 | > 100 | > 100 | – | – | – |
| Cc1ccc(N2C3=C(C(=O)CCC3)[C@]3(O)C(=O)c4ccccc4[C@]23O)cc1C (racemic) | > 100 | > 100 | > 100 | – | – | – |
| CC1(C)CC(=O)C2=C(C1)N(c1ccc(Cl)cc1)[C@@]1(O)c3ccccc3C(=O)[C@@]21O (racemic) | 76.6 (≈ 187 µM) | 66.2 (≈ 162 µM) | > 100 | Dose-dependent effect | Dose-dependent effect | Dose-dependent effect |
| Cc1ccc(N2C3=C(C(=O)CC(C)(C)C3)[C@]3(O)C(=O)c4ccccc4[C@]23O)cc1 (racemic) | > 100 | > 100 | > 100 | – | – | – |
| Cc1cc(C)cc(N2C3=C(C(=O)CCC3)[C@]3(O)C(=O)c4ccccc4[C@]23O)c1 (racemic) | > 100 | > 100 | > 100 | – | – | – |
| Cc1ccc(N2C3=C(C(=O)CC(C)(C)C3)[C@]3(O)C(=O)c4ccccc4[C@]23O)c(C)c1 (racemic) | > 100 | > 100 | > 100 | – | – | – |
| Cc1ccc(N2C3=C(C(=O)CCC3)[C@]3(O)C(=O)c4ccccc4[C@]23O)c(C)c1 (racemic) | > 100 | > 100 | > 100 | – | – | – |
| COc1ccc(N2C3=C(C(=O)CCC3)[C@]3(O)C(=O)c4ccccc4[C@]23O)cc1OC (racemic) | > 100 | > 100 | > 100 | – | – | – |
| COc1cccc(N2C3=C(C(=O)CC(C)(C)C3)[C@]3(O)C(=O)c4ccccc4[C@]23O)c1 (racemic) | > 100 | > 100 | > 100 | – | – | – |
| Cc1ccc(C)c(N2C3=C(C(=O)CCC3)[C@]3(O)C(=O)c4ccccc4[C@]23O)c1 (racemic) | > 100 | > 100 | > 100 | – | – | – |
| COc1ccc(OC)c(N2C3=C(C(=O)CCC3)[C@]3(O)C(=O)c4ccccc4[C@]23O)c1 | > 100 | > 100 | > 100 | – | – | – |
| COc1ccccc1N1C2=C(C(=O)CCC2)[C@]2(O)C(=O)c3ccccc3[C@]12O (racemic) | > 100 | > 100 | > 100 | – | – | – |
| O=C1CCCC2=C1[C@]1(O)C(=O)c3ccccc3[C@]1(O)N2c1ccc(Cl)c(Cl)c1 (racemic) | 47.8 (≈ 115 µM) | 53.9 (≈ 130 µM) | 75.2 (≈ 181 µM) | Dose-dependent effect | Dose-dependent effect | Dose-dependent effect |
